From PubChem BioAssay
Compounds with a hit are over-represented: about 2.9% of the library has one in this group of screens.
TRPC4 act – activators of mouse TRPC4 channel, primary screen, Fluo4 calcium, HEK293 TRPC4beta/mu-opioid cells | B-score at 10 µM | 0.49% of 310,000 active | Fluo4 calcium fluorescence; stronger effect = higher value;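 active = B-score above 5 SD of library B-scores, and initial fluorescence ratio not above library mean plus 5 SD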;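 also: positive B-score marks a calcium rise read as TRPC4 activation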
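Assay system – TRPC4beta and mu-opioid receptor HEK293 stable cells · Measured by – Fluo4 fluorescence, kinetic · Schedule – dye loading 45 min room temperature, 110 s kinetic read · Read-out – B-scored integrated calcium fluorescence ratio · Controls – buffer and maximal DAMGO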
TRPC4 potent – positive allosteric modulators of TRPC4, primary screen, cell-based, mouse TRPC4beta, HEK293 mu-opioid, Fluo-4 calcium | DAMGO EC20, Fluo-4 Ca2+ flux; stronger effect = higher value | 0.42% of 310,000 active | B-score at 10 µM | AID 2227, 2009;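 active = B-score of calcium response area above 5 SD of library B-scores, with initial fluorescence ratio within 5 SD of library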
Kir21 block – inhibitors of mouse Kir2.1 inward-rectifier potassium channel | HEK293-Kir2.1, FluxOR thallium flux fluorescence; stronger effect = lower value | AID 1672, 2009 | 0.85% of 310,000 active | B-score at 10 µM;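 active = fluorescence ratio B-score at or below minus 3 SD of library scores, with starting-brightness B-score within 2 SD, cut at about -4.2 in these data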;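 also: channel flux triggered by added potassium and thallium sulfate stimulus; B-score of peak minus minimum fluorescence over baseline after thallium stimulus; more negative B-score means stronger Kir2.1 block with less thallium influx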
TRPC6 inhibitor – mouse TRPC6 channel inhibitors, primary screen, cell-based, HEK293, membrane potential dye. ACh-evoked depolarization; stronger effect = lower value. Short transient receptor potential channel 6 (Mus musculus), Q61143. AID 2553, 2010. B-score at 10 µM. 1.1% of 310,000 active;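 active = B-score under library mean minus 3 SD, initial fluorescence not abnormally high, positive integrated signal ratio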;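 also: B-score derived from integrated fluorescence ratio over the kinetic read; more negative B-score means stronger inhibition of depolarization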
Target sequence (Q61143 whole entry, looked up): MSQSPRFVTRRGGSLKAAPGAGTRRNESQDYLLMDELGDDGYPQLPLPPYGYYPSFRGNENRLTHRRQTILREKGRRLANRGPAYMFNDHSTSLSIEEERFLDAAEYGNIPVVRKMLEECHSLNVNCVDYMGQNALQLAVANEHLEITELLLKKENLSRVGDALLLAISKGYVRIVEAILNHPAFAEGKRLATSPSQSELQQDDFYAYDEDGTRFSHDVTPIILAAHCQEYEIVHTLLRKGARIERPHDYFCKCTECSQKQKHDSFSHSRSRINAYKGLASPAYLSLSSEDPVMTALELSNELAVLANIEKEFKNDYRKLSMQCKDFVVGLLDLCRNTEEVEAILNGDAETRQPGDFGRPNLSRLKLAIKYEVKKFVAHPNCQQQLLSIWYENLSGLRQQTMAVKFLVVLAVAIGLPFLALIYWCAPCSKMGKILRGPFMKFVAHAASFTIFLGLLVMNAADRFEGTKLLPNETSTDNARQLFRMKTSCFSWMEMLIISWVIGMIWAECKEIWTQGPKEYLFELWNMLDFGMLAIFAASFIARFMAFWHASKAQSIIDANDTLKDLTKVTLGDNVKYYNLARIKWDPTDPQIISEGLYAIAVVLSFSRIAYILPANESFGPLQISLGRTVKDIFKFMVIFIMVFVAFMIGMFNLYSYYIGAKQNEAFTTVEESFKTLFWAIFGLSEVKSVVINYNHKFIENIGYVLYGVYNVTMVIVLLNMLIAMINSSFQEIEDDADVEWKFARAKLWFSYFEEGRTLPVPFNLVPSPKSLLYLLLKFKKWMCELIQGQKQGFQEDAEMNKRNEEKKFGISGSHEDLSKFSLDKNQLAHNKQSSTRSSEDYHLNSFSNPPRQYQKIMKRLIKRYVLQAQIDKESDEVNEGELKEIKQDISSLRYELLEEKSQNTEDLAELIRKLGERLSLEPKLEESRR
TRPC6 activator – mouse TRPC6 channel activators, primary screen, cell-based, HEK293, membrane potential dye; B-score at 10 µM; HEK293-TRPC6 membrane potential dye fluorescence; stronger effect = higher value; 0.13% of 310,000 active; AID 2550, 2010;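 active = B-score of the integrated fluorescence ratio above library mean plus 3 SD, and starting fluorescence ratio within library mean plus 5 SD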;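 also: higher score means more depolarization so channel activation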
TRPC4 inh – inhibitors of mouse TRPC4 channel, primary screen, Fluo4 calcium, HEK293 TRPC4beta/mu-opioid cells. Short transient receptor potential channel 4 (Mus musculus), Q9QUQ5. DAMGO-evoked Fluo4 calcium flux; stronger effect = lower value. B-score at 10 µM. 0.39% of 300,000 active;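 active = B-score over 3 SD under the library average, no early fluorescence shift, positive overall ratio signal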
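material = TRPC4beta/mu-opioid receptor HEK293 cell line | probe or stimulus = sequential submaximal and maximal DAMGO stimulation | compound dosing = one concentration per compound | measured by = Fluo4 Ca2+ flux fluorescence | evaluation = integrated fluorescence ratio relative to baseline, converted to per-well B score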
Hits are given with their value; i = inactive; nt = no result given.

SMILES	TRPC4 act	TRPC4 potent	Kir21 block	TRPC6 inhibitor	TRPC6 activator	TRPC4 inh
CCN1CCC(NC(=O)Nc2ccc(F)cc2)CC1	i	i	i	i	i	i
CC(C)Cn1c(SCC(=O)c2ccc(Cl)s2)nnc1-c1ccco1	i	i	-9.4	i	i	i
O=C(CSCc1cnn(-c2ccccc2)c1-n1cccc1)NCc1cccs1	i	i	-6.27	i	i	i
COc1ccc2nc(SCCN(C)C)[nH]c2c1	113	i	i	i	i	i
O=C(CSc1ncn[nH]1)NCCC(c1ccccc1)c1ccccc1	i	i	-5.2	i	i	i
Cc1ccc2[nH]c3c(=O)n(CC(=O)Nc4ccccc4N4CCN(C)CC4)ncc3c2c1	i	i	i	i	i	i
Cc1cccc(CCNC(=O)C2CCCN(S(=O)(=O)c3cccc4nsnc34)C2)c1 (stereo not given)	i	i	i	i	i	i
CCc1cccc(OCC(=O)Nc2ccc(C(=O)O)cc2NC(=O)COc2cccc(CC)c2)c1	i	i	i	i	i	-8
O=C1CSC(c2cccnc2)N1Cc1ccc(Cl)cc1Cl (stereo not given)	i	i	-4.4	i	i	i
Cc1ccc(OCCn2c(C)nc3ccccc32)cc1	i	i	i	i	i	-6
Cc1ccccc1C(=O)Nc1cccc(-c2ccc(N3CCOCC3)nn2)c1	i	i	i	i	i	i
Cc1c(CCOC(=O)C23CC4(C)CC(C)(CC(C)(C4)C2)C3)sc[n+]1CC(=O)c1ccccc1	i	i	i	i	i	i
CCOC(=O)C1(CCOc2ccccc2)CCN(Cc2cnc(SC)nc2)CC1	i	i	i	i	i	i
CCOC(=O)C1(CC2CCCCO2)CCN(Cc2c(C)cc(C)cc2-n2cccn2)CC1 (stereo not given)	106	i	i	i	i	i
CC(C)c1ccc(C(=O)N(c2ccccn2)C(C)c2ccco2)cc1 (stereo not given)	i	i	i	i	i	i
O=C(COC(=O)Cc1c[nH]c2ccccc12)NC1CCCCC1	i	i	-7	i	i	i
COc1cccc(N=Nc2c(N)[nH][nH]c2=O)c1	i	14	i	i	i	i
CCCn1cc(SCC(=O)NCc2ccco2)c2ccccc21	i	i	-5.2	i	i	i
Cc1ccc(N2CCN(c3ccc(NCc4nc5ccccc5n4C)cc3)CC2)cc1	122	i	i	i	i	i
O=C(CC(Nc1ccccc1)c1ccc(F)cc1)c1ccccc1 (stereo not given)	i	i	-5.52	i	i	i
COc1ccc(CN2CCNC(=O)C2CC(=O)NC2CCCC2)c(C)c1C (stereo not given)	i	i	i	i	i	-6
CCOC(=O)C1(Cc2cccc(F)c2)CCN(Cc2cnc(C)s2)CC1	66	i	i	i	i	i
Cc1cccc(Nc2ccc([N+](=O)[O-])cn2)c1	i	i	i	i	i	i
Cc1ccc(COn2c(-c3ccc(Cl)cc3Cl)nc3ncccc32)cc1	59	i	-5.1	i	i	-8
Cc1ccc(S(=O)(=O)c2cnc(-c3ccccc3)nc2N2CCN(C)CC2)cc1	i	i	i	i	i	-6
SMILES	TRPC4 act	TRPC4 potent	Kir21 block	TRPC6 inhibitor	TRPC6 activator	TRPC4 inh
Cc1cc(Br)ccc1OCCN1CCCC1	i	15	i	i	i	i
COc1ccc(S(=O)(=O)N2CCCCCC2)cc1NC(=O)c1ccccc1	i	i	i	i	i	i
CCOc1cccc(OCCCCn2ccnc2)c1	43	i	i	i	i	i
Cc1cc(C)c2ccc(Cl)cc2n1	i	i	i	i	i	i
Cc1nc2cc(NCc3ccccc3O)ccc2n1Cc1ccccc1	i	i	i	i	i	i
CCOC(=O)C1=NN(C(=O)c2cccc(Br)c2)C(O)(C(C)(C)C)C1 (stereo not given)	180	i	i	i	i	i
O=C(CN1CCCC(O)C1)N1c2ccccc2Sc2ccc(C(F)(F)F)cc21 (stereo not given)	i	i	i	i	i	i
NS(=O)(=O)c1ccc(CCNCc2cc(Cl)ccc2OCc2ccccc2)cc1	i	i	i	i	i	i
Cc1cc(C(=O)NCCCN2CCN(c3cc(Cl)ccc3C)CC2)n(-c2ccccc2)n1	i	i	i	i	i	-6
Cc1cc(=O)oc2cc(OCC(=O)NC3CC(C)(C)NC(C)(C)C3)c(Cl)cc12	i	i	i	i	i	i
CC1=C(C)CC(C(=O)Nc2nccs2)C(C(=O)O)C1 (stereo not given)	i	i	i	i	i	i
CCOC(=O)N1CCN(C(=O)/C(=C\c2ccc(SC)cc2)NC(=O)c2ccccc2)CC1	i	i	i	i	i	i
Cc1ccc(S(=O)(=O)N2CCCN(C(=O)c3cc4ccccc4[nH]3)CC2)cc1	i	i	i	i	i	i
CCOc1ccccc1CN1CCNC(=O)C1CC(=O)N(C)CCC1CCOCC1 (stereo not given)	i	i	i	i	i	i
COc1ccc(CC(=O)Oc2cc(C)ccc2C)cc1	i	i	i	i	i	i
C(CNC1C2CC3CC(C2)CC1C3)CN1CCOCC1 (stereo not given)	i	i	i	i	i	i
Cc1ccc2[nH]c(CNC(=O)c3ccc(F)cc3)cc2c1	i	i	i	i	i	i
Nc1nc2ccccc2n1CCOc1ccc(Cl)cc1	i	i	i	i	i	-7
Cc1ccc(C2CC2c2n[nH]c(=S)n2-c2cccc(Cl)c2)cc1 (stereo not given)	i	i	i	i	i	i
COc1ccc(S(=O)(=O)N(C)c2ccc(OC(=O)C(C)Oc3ccc(F)cc3)cc2)cc1 (stereo not given)	i	i	i	i	i	i
CC(C)=CCc1c(O)cc(O)c2c1OC(c1ccc(O)cc1)CC2=O (stereo not given)	i	i	-6.4	i	i	i
Fc1ccc(-c2[nH]ncc2CN2CCN(c3ccc(F)cc3)CC2)cc1	i	12	i	i	i	i
Cn1c(N/N=C/c2c[nH]c3ccccc23)nc2ccccc21	i	i	-5.2	i	i	i
Cc1cc(Cl)cc(C)c1OCCCCCn1ccnc1	86	i	i	i	i	i
